Test results published in ChEMBL document CHEMBL1671633 (Antimicrob Agents Chemother, 2008).

Experiments:
[1] = AUC (0 to 24 hrs ) in healthy human at 400 mg, po qd measured on day 4 by HPLC; assay type: ADME, organism-based; parameters: time < 24 hr, dose 400 mg, route oral; conditions: plasma
[2] = Tmax in healthy human at 400 mg, po qd measured on day 4 by HPLC; assay type: ADME, organism-based; conditions: in vivo
Outline: (§1)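 Healthy volunteers took oral MXF 400 mg once daily with a continental breakfast (750 kcal, 20% fat). Sampling was on day 4 (after four doses, MXF alone) or on day 19 (with 900 mg RPT thrice weekly added from day 5; 72-h sampling). Plasma MXF was measured by validated HPLC with fluorescence detection (standard curve 0.20–15 µg/ml). Tmax was derived noncompartmentally.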

[3] = AUC (0 to 24 hrs ) in healthy human at 400 mg, po qd coadministered with 900 mg, po thrice weekly of rifapentine on day 5 post compound dose measured on day 19 post compound dose by HPLC; assay type: ADME, organism-based; parameters: time < 24 hr, dose 400 mg, route oral; conditions: plasma
[4] = Cmax in healthy human at 400 mg, po qd coadministered with 900 mg, po thrice weekly of rifapentine on day 5 post compound dose measured on day 19 post compound dose by HPLC; assay type: ADME, organism-based; parameters: dose 400 mg, route oral; conditions: in vivo
[5] = Tmax in healthy human at 400 mg, po qd coadministered with 900 mg, po thrice weekly of rifapentine on day 5 post compound dose measured on day 19 post compound dose by HPLC; assay type: ADME, organism-based; conditions: in vivo; outline: as §1
Homo sapiens [6] = experiment: AUC (0 to 48 hrs) in healthy human assessed as 25-desacetyl-rifapentine level at 900 mg, po administered as a single dose measured on day 5 post compound dose by HPLC; assay type: ADME, organism-based, Plasma; parameters: dose 900 mg, time < 48 hr, route oral; conditions: in vivo
Outline: (§2)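 Blood was drawn predose and at 2, 4, 6, 8, 10, 12, 24, 34 and 48 h after the first dose (day 5), and again on day 19 after 7 thrice-weekly doses (72-h sampling). Rifapentine and 25-desacetyl-rifapentine were measured by validated HPLC-UV with trimipramine as internal standard. Parameters came from noncompartmental analysis, with AUC truncated at 48 h.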

Homo sapiens [7] = experiment: AUC (0 to 48 hrs) in healthy human assessed as 25-desacetyl-rifapentine level at 900 mg, po thrice weekly measured on day 19 post compound dose by HPLC; assay type: ADME, organism-based, Plasma; parameters: dose 900 mg, time < 48 hr, route oral; conditions: in vivo; outline: as §2
Homo sapiens [8] = experiment: Tmax in healthy human assessed as 25-desacetyl-rifapentine level at 900 mg, po administered as a single dose measured on day 5 post compound dose by HPLC; assay type: ADME, organism-based; conditions: in vivo
Outline: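 Healthy volunteers took a single oral 900 mg rifapentine dose on day 5, after a continental breakfast (750 kcal, 20% fat), alongside ongoing 400 mg daily MXF. Plasma was sampled predose and at 2, 4, 6, 8, 10, 12, 24, 34 and 48 h. 25-desacetyl-RPT was measured by validated HPLC with UV detection and trimipramine internal standard. Tmax was derived noncompartmentally.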

Homo sapiens [9] = experiment: Toxicity in healthy human assessed as incidence of adverse events at 400 mg, po qd coadministered with 900 mg, po thrice weekly of rifapentine on day 5 post compound dose measured on day 19 post compound dose; assay type: organism-based; conditions: in vivo
Outline: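 Doses were given after a continental breakfast, with no other medications, alcohol or smoking allowed. Adherence was tracked by pill counts and medication diaries, and adverse events were recorded during and after dosing.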

[10] = AUC (0 to 48 hrs) in healthy human at 900 mg, po administered as a single dose measured on day 5 post compound dose by HPLC; assay type: ADME, organism-based; parameters: time < 48 hr, dose 900 mg, route oral; conditions: plasma; outline: as §2
[11] = Cmax in healthy human at 900 mg, po administered as a single dose measured on day 5 post compound dose by HPLC; assay type: ADME, organism-based; parameters: dose 900 mg, route oral; conditions: in vivo; outline: as §2
[12] = Tmax in healthy human at 900 mg, po administered as a single dose measured on day 5 post compound dose by HPLC; assay type: ADME, organism-based; conditions: in vivo
Outline: (§3)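 Healthy volunteers took oral RPT 900 mg thrice weekly, alongside MXF 400 mg daily, after a 750-kcal breakfast. Plasma was sampled over 48 h after the first RPT dose (day 5) and over 72 h after the seventh dose (day 19). RPT was measured by validated HPLC-UV with a trimipramine internal standard. Parameters were derived noncompartmentally, with AUC over 48 h, and compared as day 19/day 5 geometric mean ratios with 90% CI.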

[13] = Half life in healthy human at 900 mg, po administered as a single dose measured on day 5 post compound dose by HPLC; assay type: ADME, organism-based; conditions: in vivo; outline: as §2
[14] = Apparent oral clearance in healthy human at 900 mg, po administered as a single dose measured on day 5 post compound dose by HPLC; assay type: ADME, organism-based; conditions: in vivo; outline: as §2
Homo sapiens [15] = experiment: Volume of distribution in healthy human at 900 mg, po administered as a single dose measured on day 5 post compound dose by HPLC; assay type: ADME, organism-based; conditions: in vivo; outline: as §2
[16] = AUC (0 to 48 hrs) in healthy human at 900 mg, po thrice weekly measured on day 19 post compound dose by HPLC; assay type: ADME, organism-based; parameters: time < 48 hr, dose 900 mg, route oral; conditions: plasma; outline: as §2
[17] = Cmax in healthy human at 900 mg, po thrice weekly measured on day 19 post compound dose by HPLC; assay type: ADME, organism-based; parameters: dose 900 mg, route oral; conditions: in vivo; outline: as §2
[18] = Tmax in healthy human at 900 mg, po thrice weekly measured on day 19 post compound dose by HPLC; assay type: ADME, organism-based; conditions: in vivo; outline: as §3
[19] = Half life in healthy human at 900 mg, po thrice weekly measured on day 19 post compound dose by HPLC; assay type: ADME, organism-based; conditions: in vivo; outline: as §2
[20] = Apparent oral clearance in healthy human at 900 mg, po thrice weekly measured on day 19 post compound dose by HPLC; assay type: ADME, organism-based; conditions: in vivo; outline: as §2
Homo sapiens [21] = experiment: Volume of distribution in healthy human at 900 mg, po thrice weekly measured on day 19 post compound dose by HPLC; assay type: ADME, organism-based; conditions: in vivo; outline: as §2
Homo sapiens [22] = experiment: Ratio of AUC (0 to 48 hrs) in healthy human at 900 mg, po thrice weekly measured on day 19 post compound dose to AUC (0 to 48 hrs) in healthy human at 900 mg, po administered as a single dose measured on day 5 post compound dose; assay type: ADME, organism-based; conditions: in vivo; outline: as §3
Homo sapiens [23] = experiment: Ratio of Cmax in healthy human at 900 mg, po thrice weekly measured on day 19 post compound dose to Cmax in healthy human at 900 mg, po administered as a single dose measured on day 5; conditions: in vivo
Homo sapiens [24] = experiment: Ratio of Tmax in healthy human at 900 mg, po thrice weekly measured on day 19 post compound dose to Tmax in healthy human at 900 mg, po administered as a single dose measured on day 5; conditions: in vivo
Homo sapiens [25] = experiment: Ratio of Half life in healthy human at 900 mg, po thrice weekly measured on day 19 post compound dose to Half life in healthy human at 900 mg, po administered as a single dose measured on day 5; conditions: in vivo
Homo sapiens [26] = experiment: Ratio of Volume of distribution in healthy human at 900 mg, po thrice weekly measured on day 19 post compound dose to Volume of distribution in healthy human at 900 mg, po administered as a single dose measured on day 5; conditions: in vivo
Homo sapiens [27] = experiment: Ratio of Apparent oral clearance in healthy human at 900 mg, po thrice weekly measured on day 19 post compound dose to Apparent oral clearance in healthy human at 900 mg, po administered as a single dose measured on day 5; conditions: in vivo

COc1c(N2C[C@@H]3CCCN[C@@H]3C2)c(F)cc2c(=O)c(C(=O)O)cn(C3CC3)c12 [MOXIFLOXACIN]
AUC at 24 h [1]: 41900 ng·h/mL
Tmax [2]: 2.37 h
AUC at 24 h [3]: 34400 ng·h/mL
Cmax [4]: 3330 ng/mL
Tmax [5]: 2.6 h
AUC (Homo sapiens [6]): 461.7 µg·h/mL
AUC (Homo sapiens [7]): 369.9 µg·h/mL
Tmax (Homo sapiens [8]): 24.9 h
Activity (Homo sapiens [9]): Non-toxic

CO[C@H]1/C=C/O[C@@]2(C)Oc3c(C)c(O)c4c(O)c(c(/C=N/N5CCN(C6CCCC6)CC5)c(O)c4c3C2=O)NC(=O)/C(C)=C\C=C\[C@H](C)[C@H](O)[C@@H](C)[C@@H](O)[C@@H](C)[C@H](OC(C)=O)[C@@H]1C [RIFAPENTINE]
AUC(0-t) at 48 h [10]: 513 µg·h/mL
Cmax [11]: 21900 ng/mL
Tmax [12]: 5.08 h
half-life [13]: 1110 min
CL/F [14]: 26.5 mL/min
Vd (Homo sapiens [15]): 40.7 L
AUC at 48 h [16]: 410 µg·h/mL
Cmax [17]: 21200 ng/mL
Tmax [18]: 4.77 h
half-life [19]: 888 min
CL/F [20]: 36.2 mL/min
Vd (Homo sapiens [21]): 43.7 L
Ratio AUC (Homo sapiens [22]): 0.8
Ratio (Homo sapiens [23]): 0.96
Ratio (Homo sapiens [24]): 0.93
Ratio (Homo sapiens [25]): 0.78
Ratio (Homo sapiens [26]): 1.07
Ratio (Homo sapiens [27]): 1.36
